SMILES strings stand for the structures. Active and inactive are the calls of the source. The rule behind the calls is not given here.

Chain of Human immunodeficiency virus type 1 integrase (Q7ZJM1 whole entry): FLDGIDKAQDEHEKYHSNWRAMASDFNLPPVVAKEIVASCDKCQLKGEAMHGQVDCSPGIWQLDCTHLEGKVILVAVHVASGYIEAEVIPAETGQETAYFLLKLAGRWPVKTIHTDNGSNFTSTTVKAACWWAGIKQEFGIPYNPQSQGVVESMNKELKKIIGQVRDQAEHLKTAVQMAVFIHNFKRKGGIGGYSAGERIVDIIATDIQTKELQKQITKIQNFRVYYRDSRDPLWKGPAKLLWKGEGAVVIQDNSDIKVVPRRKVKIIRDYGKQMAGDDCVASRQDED

System in one data set: not listed separately
The data set is described as follows: Metal chelating activity assessed as Mg2+-compound complex formation at 3.8 x 10^-5M by UV-visible spectrophotometric titration analysis. Conditions: dose 3.8 10^-5M. In outline:
(§1)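 Compound in absolute ethanol, titrated with MgCl2 stock solutions (4 10–5 to 0.2 M, diluted in ethanol). UV–vis spectra were recorded from 230 to 370 or 600 nm against ethanol in a 1 cm quartz cuvette, in triplicate. Stoichiometry was found by Job's method using equimolar metal/ligand mixtures. ΔA was plotted against ligand mole fraction, and the maximum was located by linear regression.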
On to `O=C(O)c1cn(Cc2ccc(F)cc2)c2ccc(OCc3cccc4ccccc34)cc2c1=O`, for which the outcome was Active.

Another data set concerns the target T1, Human immunodeficiency virus type 1 reverse transcriptase (Human immunodeficiency virus 1, UniProt Q72547). Description: Inhibition of HIV-1 reverse transcriptase associated RNA-dependent DNA polymerase activity using poly(A)-oligo(dT) as template/primer incubated for 30 mins by multilabel counter plate reader analysis.
Conditions: not given
For `O=C(/C=C/c1ccc2c(c1)c(=O)c(C(=O)O)cn2Cc1ccc(F)cc1)c1ccccc1`, the IC50 is > 100 µM.

Another data set has as its target Human immunodeficiency virus type 1 integrase (Human immunodeficiency virus 1, UniProt Q7ZJM1). The data set is described as follows: Inhibition of recombinant His-tagged HIV-1 NL4-3 integrase expressed in Escherichia coli BL21 pLys using GTGTGGAAAATCTCTAGCA/ACTGCTAGAGATTTTCCACAC as DNA substrate incubated for 2 hrs by densitometric analysis.
Conditions: not given
Turning to `CCOC(=O)c1cn(Cc2ccc(F)cc2)c2ccc(C(C)=O)cc2c1=O`, the IC50 is > 100 µM. For the molecule `O=C(O)c1cn(Cc2ccc(F)cc2)c2ccc(OCc3ccc4c(c3)OCO4)cc2c1=O`, the IC50 was > 100 µM. Still for that read-out and setting: as for `O=C(O)c1cn(Cc2ccc(F)cc2)c2ccc(OCc3ccc(-c4ccccc4)cc3)cc2c1=O`, the figure is > 250 µM; as for `O=C(O)c1cn(Cc2ccc(F)cc2)c2ccc(OCc3cccc(Cl)c3Cl)cc2c1=O`, > 100 µM. Still for that read-out and setting: the result for `CC(=O)c1ccc2c(c1)c(=O)c(C(=O)O)cn2Cc1ccc(F)cc1` reads > 100 µM.

Regarding `CCOC(=O)/C=C/C(=O)/C=C/c1cccn1Cc1ccccc1Cl`, the IC50 is > 100 µM. Regarding `O=C(O)c1cn(Cc2ccc(F)cc2)c2ccc(OCc3cccc4ccccc34)cc2c1=O`, the IC50 was > 100 µM.

System in the next data set: not listed separately
The data set is described as follows: Selectivity index, ratio of CC50 for cytotoxicity against human HeLa-CD4-LTR-beta-gal cells to EC50 for antiviral activity against HIV 1 infected in human HeLa-CD4-LTR-beta-gal cells. Conditions: read-out: Ratio CC50/EC50. Type of data set: toxicity, cell-based. In outline: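 Selectivity index is CC50/EC50. Both values come from HeLa-CD4-LTR-β-gal cells at 24 h. EC50 is from β-galactosidase readout after infection with in-house HIV-1 (H9-laï coculture). CC50 is from the CellTiter 96 AQueous One proliferation assay.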
For the molecule `CCOC(=O)/C=C/C(=O)/C=C/c1cccn1Cc1ccccc1Cl`, the selectivity ratio is > 13.7.

System in the next data set: not listed separately
Description: Metal chelating activity assessed as Mg2+-compound complex formation at 4.1 x 10^-5 M by UV-visible spectrophotometric titration analysis. The settings on record: dose 4.1 10^-5M. In outline:
as §1
With `CCOC(=O)c1cn(Cc2ccc(F)cc2)c2ccc(OCc3cccc4ccccc34)cc2c1=O`, the result was Active.

The target of another data set is T1, Human immunodeficiency virus type 1 reverse transcriptase. Description: Inhibition of recombinant His-tagged wild-type HIV-1 group M subtype B BH10 reverse transcriptase-associated RNase H activity harboring p66/p51 hetrodimer expressed in Escherichia coli M15 using GTTTTCTTTTCCCCCCTGAC-30 fluorescein/50-CAAAAGAAAAGGGGGGACUG-30 Dabcyl RNA/DNA template-primer as substrate incubated for 1 hr by multilabel counter plate reader analysis.
Conditions: not given
In outline:
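His-tagged p66/p51 RT was expressed in E. coli M15, with mutations placed in p66 by site-directed mutagenesis. The mix held 50 mM Tris HCl pH 7.8, 6 mM MgCl2, 1 mM DTT, 80 mM KCl, 250 nM fluorescein/Dabcyl RNA/DNA hybrid and serial compound dilutions, with no preincubation. Reactions were started with enzyme (wt, R448A, K451A 20 ng; K540A 40 ng; N474A 500 ng), run 1 h at 37 °C and read at 490/528 nm. Duplicates were repeated at least twice; IC50 is mean ± SD.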
With `O=C(O)c1cn(Cc2ccc(F)cc2)c2ccccc2c1=O`, the IC50 was > 100 µM. On to `N#Cc1ccc2c(c1)c(=O)c(C(=O)O)cn2Cc1ccc(F)cc1`, for which the IC50 was > 100 µM. Still for that read-out and setting: the result for `CCOC(=O)c1cn(Cc2ccc(F)cc2)c2ccc(S(C)(=O)=O)cc2c1=O` reads > 100 µM; that for `CCOC(=O)c1cn(Cc2ccc(F)cc2)c2ccc(O)cc2c1=O`, > 100 µM; that for `CCOC(=O)c1cn(Cc2ccc(F)cc2)c2ccc(OC)cc2c1=O`, > 100 µM. Take `O=C(O)c1cn(Cc2ccc(F)cc2)c2ccc(C(F)(F)F)cc2c1=O`: the concentration for half-maximal inhibition (IC50) is > 100 µM. The same measure, in the same setting: the result for `CCOC(=O)c1cn(Cc2ccc(F)cc2)c2ccc(C#N)cc2c1=O` reads > 100 µM; that for `CCOC(=O)c1cn(Cc2ccc(F)cc2)c2ccc(OCCCN(C)C)cc2c1=O`, > 100 µM; that for `COc1ccc2c(c1)c(=O)c(C(=O)O)cn2Cc1ccc(F)cc1`, > 100 µM. As to `CCOC(=O)c1cn(Cc2ccc(F)cc2)c2ccc(OCc3ccc(-c4ccccc4)cc3)cc2c1=O`, the IC50 is > 100 µM.

For the origin of these results see ChEMBL document CHEMBL5096188, “Quinolinonyl Non-Diketo Acid Derivatives as Inhibitors of HIV-1 Ribonuclease H and Polymerase Functions of Reverse Transcriptase” (J Med Chem, 2021).
